SENP6 block: blocks the human protease SENP6; Recombinant SENP6 catalytic domain, aminoluciferin luminescence; inhibition, % at 10 µM; 330,000 compounds, 1.8% hits; AID 2599;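 active = inhibition above about 50% at the single tested dose, limit read from the data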;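 note: plate controls were DMSO wells with enzyme for no effect and DMSO wells lacking enzyme for full effect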
SENP8 block-1: blocks human SENP8 cleavage of Nedd8 substrate; Q96LD8; 360,000 compounds, 0.64% hits; recombinant SENP8, Nedd8 substrate fluorescence; AID 602440; inhibition, % at 20 µM; in the data active = inhibition mostly above about 40%, no sharp cut-off; inactive = mostly below about 27%
Target sequence (Q96LD8 whole entry, looked up): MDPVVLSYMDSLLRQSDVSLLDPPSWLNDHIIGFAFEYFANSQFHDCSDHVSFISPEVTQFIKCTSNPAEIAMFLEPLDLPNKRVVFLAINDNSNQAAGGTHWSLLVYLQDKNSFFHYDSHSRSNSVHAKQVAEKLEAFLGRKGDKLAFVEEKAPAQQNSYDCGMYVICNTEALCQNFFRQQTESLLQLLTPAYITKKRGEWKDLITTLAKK
SENP7 inh: inhibitors of human SENP7 protease. inhibition, % at 5 µM. recombinant SENP7, Z-RLRGG-aminoluciferin luminescence, 40 min. 330,000 compounds, 1.5% hits;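 active = inhibition above about 50% at the single test dose, limit read from the data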;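 note: plate controls were DMSO with enzyme for no effect and no enzyme buffer wells for full effect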
Target sequence (Q9BQF6 706-1050 limits assumed): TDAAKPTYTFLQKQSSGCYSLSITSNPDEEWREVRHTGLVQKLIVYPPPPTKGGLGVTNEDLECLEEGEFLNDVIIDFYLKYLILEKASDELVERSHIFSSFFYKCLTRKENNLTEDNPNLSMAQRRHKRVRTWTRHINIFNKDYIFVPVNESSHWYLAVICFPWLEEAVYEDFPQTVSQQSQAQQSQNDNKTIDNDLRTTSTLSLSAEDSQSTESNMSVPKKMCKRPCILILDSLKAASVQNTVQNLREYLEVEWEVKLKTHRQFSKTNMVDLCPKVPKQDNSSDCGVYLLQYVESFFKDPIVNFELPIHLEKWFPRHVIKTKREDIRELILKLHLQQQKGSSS
Apaf-1 inh: human Apaf-1 inhibition. inhibition, % at 20 µM. reconstituted apoptosome caspase-3 activity, DEVD-Rh110 fluorescence. AID 489030. 330,000 compounds, 0.71% hits. O14727; active = inhibition of at least 40% at 20 µM;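 note: plate controls were DMSO wells for no effect and DEVD-CHO caspase inhibitor wells for full effect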
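Material: reconstituted apoptosome with Apaf-1, cytochrome c, caspase-9, procaspase-3, dATP / Buffer or medium: pH 7.5 Hepes buffer with CHAPS, BSA, DTT / Also added: cytochrome c with DEVD-Rh110 / Schedule: compound with Apaf-1, dATP, procaspase-3 30 min, then 50 min reaction, room temperature / Technique: rhodamine 110 fluorescence at Ex 480/Em 540 nm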
SENP8 block-2: blocks the human protease SENP8. AID 2540. Q96LD8. 330,000 compounds, 1.2% hits. purified SENP8, Z-RLRGG-aminoluciferin cleavage, luminescence. inhibition, % at 10 µM; in the data active = inhibition above about 50%
UBC13 polyUb: human UBC13 polyubiquitination inhibition | P61088 | UBC13 polyubiquitin chain formation, TR-FRET | inhibition, % at 20 µM | 330,000 compounds, 0.47% hits; in the data active = inhibition above about 45%, passing the limit was not always enough
Target sequence (P61088 whole entry, looked up): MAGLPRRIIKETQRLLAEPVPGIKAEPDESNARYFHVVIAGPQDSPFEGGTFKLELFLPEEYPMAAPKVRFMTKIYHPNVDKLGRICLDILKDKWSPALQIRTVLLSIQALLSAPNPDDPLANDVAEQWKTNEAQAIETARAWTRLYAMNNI
SENP8 inh conf: SENP8 (human) inhibition, single concentration confirmation; 1,400 compounds, 15% hits; shares compounds with SENP8 block-1; purified SENP8, Nedd8-AMC/pro-Nedd8 cleavage fluorescence, 30 min; inhibition, % at 25 µM; in the data active = inhibition mostly above about 39%, no sharp cut-off; inactive = mostly below about 34%
Numbers without * were called inactive; i = inactive; nt = not tested or not shown; ! = not confirmed by another sample. A selection: hits, their analogues and other compounds. The true share with any hit is near 3.1%.

SMILES | SENP6 block | SENP8 block-1 | SENP7 inh | Apaf-1 inh | SENP8 block-2 | UBC13 polyUb | SENP8 inh conf
O=C(Nc1ccc(N2CCCC2)cc1)c1ccccc1[N+](=O)[O-] | 7 | 35* | 2 | -1 | 5 | -5 | 21
O=C(NC1CCCCC1)N(c1ccccc1)c1nnc(-c2cccc([N+](=O)[O-])c2)s1 | nt | 14 | nt | nt | nt | nt | nt
COc1cccc(-c2nnc(NC(=O)c3cccs3)s2)c1 | 32 | -406 | 8 | 0 | 7 | 1 | nt
CC[C@H](C)[C@@H](CN[C@H](CCCCNC)CNC)NCC1CCCC1 | -10 | 29 | 2 | 21 | -4 | 6 | nt
COc1ccc(CN(C2CCCC2)S(=O)(=O)c2ccc(-n3cnnn3)cc2)cc1 | -14 | 44* | 4 | 7 | -8 | 8 | 23
CCOc1ccc(-c2noc(-c3csc([C@@H]4C[C@H](O)[C@@H](CO)O4)n3)n2)cc1 | nt | 5 | nt | nt | nt | nt | nt
O=C(O)CCCCCCCCCCCc1ccccc1 | 34 | 56* | -2 | 2 | 41 | -6 | 3
COC(=O)CCC(=O)OC1(C)C(=O)C2=CN(Cc3ccc4c(c3)OCO4)C(c3ccc(OC)cc3)=CC2=C(Br)C1=O (stereo not drawn) | 12 | -175 | -9 | 18 | -3 | -44 | nt
Cc1cccc(CSc2nc3c(c(-c4cccs4)c2C#N)CN(C)CC3)c1 | -3 | 40* | 1 | 8 | 6 | -1 | 4
Cc1nccn1CCC(=O)NC1CC(C)(C)Cc2c1cnn2-c1ccccc1 (stereo not drawn) | nt | 8 | nt | nt | nt | nt | nt
Cc1cc(C)n(-c2ccc(C(=O)N3CCN(c4ccccn4)CC3)cc2)n1 | -17 | -3 | -6 | -5 | -6 | 8 | nt
CC(C)(C)OC(=O)N1CCC[C@H]1C(=O)NCc1ccc(F)cc1F | nt | 20 | nt | nt | nt | nt | nt
CCOc1ccc(NC(=S)Nc2ccc3nsnc3c2)cc1 | -25 | 43* | -5 | -14 | -8 | -2 | 39
COc1ccc(OC)c(NC(=O)Nc2nc(C(N)c3ccccc3Cl)cs2)c1 (stereo not drawn) | nt | 25 | nt | nt | nt | nt | nt
CSc1ncccc1C(=O)N1CCCC(C(=O)c2cc(F)ccc2F)C1 (stereo not drawn) | -4 | 57* | 0 | -13 | 1 | 14 | 10
Cc1ccccc1C(NC(=O)C1CCN(Cc2ccc(Oc3ccccc3)cc2)CC1)c1ccsc1 (stereo not drawn) | nt | 16 | nt | nt | nt | nt | nt
O=C1CC(SC(=S)C2CCCC2=O)C(=O)N1 (stereo not drawn) | nt | 41* | nt | nt | nt | nt | 27
O=C(O)c1cocc1C(=O)O | nt | 13 | nt | nt | nt | nt | nt
CC(=O)N(O)CCCCCNC(=O)CCC(=O)N(O)CCCCCNC(=O)CCC(=O)N(O)CCCCCN | -2 | 50*! | 4 | -7 | 1 | 25 | 19
Cc1noc(NS(=O)(=O)c2ccc(NC(=O)CCC3CCCC3)cc2)c1C | -8 | 43* | -5 | 2 | -13 | -4 | -8
CCOc1ccc(CCN2C(=O)C(=O)N([C@@H](CC(C)C)CN3CCC[C@H]3CN3C(=O)C(=O)NC[C@@H]3Cc3ccccc3)C[C@@H]2Cc2ccc(O)cc2)cc1 | nt | 29 | nt | nt | nt | nt | nt
O=C1OC(c2ccccc2)(N(Nc2ccccc2)c2ccccc2)c2ccccc21 (stereo not drawn) | nt | 12 | nt | nt | nt | nt | nt
CC1(OC(=O)CCc2ccccc2)C(=O)C=C2C=C3CCCN3C=C2C1=O (stereo not drawn) | 8 | 55* | 5 | 37 | 7 | -64 | 43*
COc1ccc(C(C#N)CC(=O)c2ccc(OCc3ccccc3)c(OC)c2)cc1OC (stereo not drawn) | nt | -20 | nt | nt | nt | nt | nt
CC1CCCCN1CCNC(=O)C1CCCN(c2ncnc3c2nc2n3CCCCC2)C1 (stereo not drawn) | -11 | 11 | 4 | 2 | -1 | 28 | nt
SMILES | SENP6 block | SENP8 block-1 | SENP7 inh | Apaf-1 inh | SENP8 block-2 | UBC13 polyUb | SENP8 inh conf
CC1(C)Cc2c(sc(NC(=O)c3ccccc3Cl)c2C(=O)O)CO1 | 5 | 11 | 7 | 10 | 1 | 0 | nt
Cc1cc2ccccn2c1C(=O)c1ccccc1F | -12 | 41* | -1 | 12 | 6 | 3 | -5
O=C(/C=C/CCc1ccc2c(c1)OCO2)N1CCCCC1 | -8 | 57* | 8 | 5 | 3 | -2 | 0
CC1CC(O)C2C3(C)CCCC2(COC3=O)C12CCC1(CCOC1=O)O2 (stereo not drawn) | nt | 12 | nt | nt | nt | nt | nt
C[C@H](CO)N1C[C@H](C)[C@@H](CN(C)Cc2ccccc2)OCc2cnnn2CCCC1=O | nt | 16 | nt | nt | nt | nt | nt
CCc1nc2c(OCc3ccc(C(F)(F)F)cc3)cccn2c1N(C=O)Cc1ccc(OC)cc1 | nt | 16 | nt | nt | nt | nt | nt
COc1nc(/C=C/N(C)C)c([N+](=O)[O-])c(OC)n1 | 0 | 43* | -2 | -13 | 4 | -74 | 19
O=c1cc(CO)[nH]cc1OCc1ccccc1 | -16 | 46* | -2 | -24 | -5 | 2 | 12
CC(=O)c1sc(-c2ccc(Cl)cc2)cc1N | 31 | -328 | 9 | 14 | 14 | 12 | nt
Cc1c(CCOC(=O)c2ccccc2)sc[n+]1CC(=O)c1ccc(Br)cc1 | -24 | 13 | -1 | 25 | -10 | 14 | nt
O=C(NC1CCCCC1)C(c1ccco1)N(CCc1ccccc1)C(=O)C(F)(F)F (stereo not drawn) | -11 | 45* | 0 | 10 | 2 | 0 | 20
Cc1ccc(F)cc1C(=O)N1CCCCC1c1cc(C(=O)Nc2ccc(F)c(Cl)c2)no1 (stereo not drawn) | nt | 16 | nt | nt | nt | nt | nt
Cc1ccc(S(=O)(=O)NCC2CCCO2)cc1[N+](=O)[O-] (stereo not drawn) | 0 | 45* | -11 | -1 | -14 | -6 | 7
O=C(CNc1ccc2c(c1)OCO2)N/N=C\c1ccccc1Cl | 7 | 61* | 6 | -6 | 3 | -1 | 15
COc1cccc(Nc2nc(C(N)C3CCCCC3)cs2)n1 (stereo not drawn) | nt | -8 | nt | nt | nt | nt | nt
COc1ccc(C(=O)OCCCN(C)C)cc1OC | 8 | 41* | 8 | 1 | 2 | -10 | -7
COc1ccc(NC(=S)N(CCCN2CCCC2)Cc2cccs2)cc1 | 1 | 22 | 2 | 4 | -3 | 11 | nt
Cc1ccc(C(=O)COC(=O)c2ccc(-c3cnc4ccccc4n3)cc2)cc1C | 11 | -23 | 0 | 7 | -2 | 41 | nt
O=S1(=O)N[C@H](Cc2ccccc2)COc2cc(N3CCC[C@H]3CO)ccc21 | nt | 9 | nt | nt | nt | nt | nt
O=Nc1c(-c2ccccc2)[nH]n(-c2ccccc2)c1=O | -19 | 47* | 12 | 3 | -16 | -15 | 13
O=C1C(=C(I)I)c2ccccc2-c2ccccc21 | nt | 40* | nt | nt | nt | nt | -1
CC(C)C[C@H]1CN(CCCC[C@H]2CNC(=O)C(=O)N2CC2CCCCC2)C(=O)C(=O)N1CC1CCCCC1 | nt | 14 | nt | nt | nt | nt | nt
CC1(C(=O)NCc2ccc(Cl)cc2)CCN1C(=O)Cc1cccs1 (stereo not drawn) | nt | 11 | nt | nt | nt | nt | nt
Cc1c(C(=O)Nc2cccc(F)c2)cnn1-c1ccccc1 | 48 | 10 | 41 | 7 | 35 | 3 | nt
Nn1cnnc1N/N=C/c1ccc(F)cc1 | 14 | 14 | 6 | -14 | 3 | -8 | nt
O=C(N/N=C/c1ccc([N+](=O)[O-])o1)c1ccc(O)cc1 | nt | 27 | nt | nt | nt | nt | nt
